Series [1] concerns the target Human immunodeficiency virus type 1 reverse transcriptase (Human immunodeficiency virus 1, UniProt Q72547). In words: Inhibition of recombinant HIV1 reverse transcriptase RNase H expressed in Escherichia coli JM109 using RNA/DNA duplex substrate HTS1 as substrate.
In series [2] the target is Gag-Pol polyprotein (Human immunodeficiency virus type 1 group M subtype B (isolate HXB2)(HIV-1), UniProt P04585). In words: Inhibition of recombinant HIV1 reverse transcriptase polymerase expressed in Escherichia coli JM109 assessed as decrease in extension of 18 nucleotide DNA primer annealed to 100 nucleotide DNA template measured after 30 mins. Further details: species or system Human immunodeficiency virus 1. The method in brief: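 18-nt DNA primer annealed to 100-nt DNA template (40 nM) was extended by 20 nM RT with dNTPs in 50 mM Tris pH 7.8, 50 mM NaCl, 1% DMSO, with increasing compound concentrations. Reactions were started with 6 mM MgCl₂, run 30 min at 37 °C, and stopped with EDTA. dsDNA formed was quantified by fluorescent dye (ex/em 504/531 nm), and dose-response data were fitted to a logistic curve.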

Series [3] concerns the target Human immunodeficiency virus type 1 integrase (Human immunodeficiency virus 1, UniProt Q7ZJM1). In words: Inhibition of HIV integrase strand transfer activity expressed in Escherichia coli BL21 (DE3) using 5' biotin ATGTGGAAAATCTCTAGCA primer annealed with ACTGCTAGAGATTTTCCACAT 3' Cy5 template preincubated for 10 mins followed by primer/template addition measured after 30 mins by fluorescence assay. In short, it runs like this: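 Purified HIV integrase in 10 mM HEPES pH 7.5, 10% glycerol, 10 mM MnCl₂, 1 mM DTT, with compounds in duplicate at 0.13–100 (final), 10 min at 25 °C. 500 nM biotin/Cy5 oligo duplex added, 30 min at 37 °C, EDTA quench. Products captured on streptavidin beads, washed, NaOH-denatured, formamide-eluted, read at 635/675.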

The nature of series [4]: Selectivity ratio of CC50 for human P4R5 cells to EC50 for HIV1 infected in human P4R5 cells. Type of series: toxicity, cell-based. In short, it runs like this: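 P4R5 indicator cells, 4 × 10³ per well in DMEM/10% FBS with puromycin. […] Cytotoxicity arm: uninfected cells, compound for 72 h, XTT read-out; CC50 is 50% cell death. Each value is mean ± SD of ≥2 independent experiments.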

The test system of series [5] is Human immunodeficiency virus 1. In words: Antiviral activity against HIV1 infected in human P4R5 cells assessed as reduction in viral infection preincubated with cells for 24 hrs followed by viral infection measured after 48 hrs by fluorescence based MAGI assay. Type of series: functional, organism-based. The method in brief:
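P4R5 indicator cells were seeded at 4 × 10³ per well in DMEM/10% FBS with puromycin. They were pretreated for 24 h with 1% DMSO or a range of compound concentrations, then infected with HIV-1 at an MOI of 1.25 for another 48 h. Cells were lysed and β-galactosidase was read by fluorescence with MUG substrate. EC50 is given as mean ± SD of at least two independent experiments.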

Series [6] in a line: Cytotoxicity against human P4R5 cells assessed as reduction in cell viability after 72 hrs by XTT assay. Type of series: cell-based. The method in brief:
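P4R5 cells seeded at 4 × 10³ per well in DMEM/10% FBS with puromycin ([…]). Cells treated with 1% DMSO or varying compound concentrations for 72 h, then viability read by XTT kit. CC50 = concentration giving 50% cell death, mean from at least two independent experiments.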

Broadly, the IC50 is the midpoint of a concentration-inhibition curve. The EC50 is the concentration at which the effect is half-maximal. As a reminder, the CC50 is the concentration that lowers cell viability or growth by half.

Each structure is given as a SMILES string.

Sequence of Human immunodeficiency virus type 1 integrase (Q7ZJM1 whole entry): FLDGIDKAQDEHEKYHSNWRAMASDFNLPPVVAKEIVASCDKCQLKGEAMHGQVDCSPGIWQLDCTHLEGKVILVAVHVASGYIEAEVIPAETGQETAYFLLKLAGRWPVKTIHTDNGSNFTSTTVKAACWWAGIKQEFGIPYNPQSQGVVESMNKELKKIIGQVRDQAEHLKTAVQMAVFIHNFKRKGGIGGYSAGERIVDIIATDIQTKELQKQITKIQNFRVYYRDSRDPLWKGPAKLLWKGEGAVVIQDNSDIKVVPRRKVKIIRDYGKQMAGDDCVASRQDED

Consider `O=c1cc(Cc2cccc(-c3ccc(Cl)cc3)c2)[nH]c(=O)n1O`, for which the IC50 in series [1] is 0.012 µM; in series [2], > 10 µM; in series [3], > 100 µM. Moreover, in series [4], the Ratio CC50/EC50 was 4 to 6. Besides, the concentration giving a half-maximal response (EC50) in series [5] worked out at 7.6 µM. Also, the cytotoxic concentration (CC50) in series [6] amounted to 27 µM.

`COc1ccc(-c2ccc(Cc3cc(=O)n(O)c(=O)[nH]3)cc2)cc1F`: the figures for the IC50 in series [1], in series [2] and in series [3] were 0.0076 µM, > 10 µM and > 100 µM, respectively. Further, in series [4], the Ratio CC50/EC50 lay in the range of 4 to 6. Moreover, in series [5], the half-maximal effective concentration (EC50) was determined as 11 µM. In series [6], the CC50 came to 49 µM.

The record behind these values is ChEMBL document CHEMBL4270571, “6-Biphenylmethyl-3-hydroxypyrimidine-2,4-diones potently and selectively inhibited HIV reverse transcriptase-associated RNase H” (Eur J Med Chem, 2018).
